Columns and labels:
Rattus norvegicus [1] = assay: Tested in vivo for ability to inhibit PAF-induced hypotension in rats by measuring the drop in mean arterial blood pressure(mmHg) after 20 minutes activity; assay type: functional
Summary of the method: (§1)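 Male Sprague-Dawley rats (225 ± 2 g) under sodium pentobarbital (50 mg/kg ip). PAF 0.66 µg/kg injected; compounds 5 mg/kg iv given 3 min later at maximal blood pressure fall. Blood pressure changes recorded for 30 min after PAF, compared with vehicle controls (five rats per group).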

Rattus norvegicus [2] = assay: Tested in vivo for ability to inhibit PAF-induced hypotension in rats by measuring the drop in mean arterial blood pressure(mmHg) after 3 minutes activity; assay type: functional; summary of the method: as §1

**Q.** What does the source list for CCO/C(O)=C1/C(C)=NC(C)=C(C(=O)OCCSc2ccccc2)C1C (configuration not stated)?
**A.** MABP (Rattus norvegicus [1]): 23 mmHg; MABP (Rattus norvegicus [2]): 52 mmHg

**Q.** For CCCC1C(C(=O)OCCSCC)=C(C)N=C(C)/C1=C(/O)OCC (configuration not stated), which MABP (Rattus norvegicus [1]) is on record?
**A.** 71 mmHg

**Q.** And the MABP (Rattus norvegicus [2])?
**A.** 106 mmHg

**Q.** What does the source list for CO/C(O)=C1\C(C)=NC(C)=C(C(=O)OCCSc2ccccc2)C1C (configuration not stated)?
**A.** MABP (Rattus norvegicus [1]): 14 mmHg; MABP (Rattus norvegicus [2]): 30 mmHg

**Q.** Which MABP (Rattus norvegicus [1]) does the source give for CCO/C(O)=C1\C(C)=NC(C)=C(C(=O)OCCSC)C1C (configuration not stated) here?
**A.** 29 mmHg

**Q.** What about the MABP (Rattus norvegicus [2]) of the same molecule?
**A.** 88 mmHg

**Q.** What does the source list for CO/C(O)=C1\C(C)=NC(C)=C(C(=O)OCCSC)C1C (configuration not stated)?
**A.** MABP (Rattus norvegicus [1]): 5 mmHg; MABP (Rattus norvegicus [2]): 51 mmHg

**Q.** What does the source list for CC1=NC(C)=C(C(=O)OCCSc2ccccc2)C(C)/C1=C(\O)OC(C)C (configuration not stated)?
**A.** MABP (Rattus norvegicus [1]): 27 mmHg; MABP (Rattus norvegicus [2]): 78 mmHg

**Q.** With CCO/C(O)=C1\C(C)=NC(C)=C(C(=O)OCCSC)C1CC (configuration not stated) as the molecule, how does the MABP (Rattus norvegicus [1]) read?
**A.** 36 mmHg

**Q.** What about the MABP (Rattus norvegicus [2]) of the same molecule?
**A.** 77 mmHg

**Q.** What does the source list for CCO/C(O)=C1\C(C)=NC(C)=C(C(=O)OCCSCC)C1C (configuration not stated)?
**A.** MABP (Rattus norvegicus [1]): 18 mmHg; MABP (Rattus norvegicus [2]): 64 mmHg

**Q.** For CCCC1C(C(=O)OCCSC)=C(C)N=C(C)/C1=C(/O)OCC (configuration not stated), which MABP (Rattus norvegicus [1]) is on record?
**A.** 60 mmHg

**Q.** What about the MABP (Rattus norvegicus [2]) of the same molecule?
**A.** 101 mmHg

**Q.** How did the MABP (Rattus norvegicus [1]) turn out when CCSCCO/C(O)=C1\C(C)=NC(C)=C(C(=O)OC)C1C (configuration not stated) was run?
**A.** 32 mmHg

**Q.** What about the MABP (Rattus norvegicus [2]) of the same molecule?
**A.** 68 mmHg

**Q.** Which MABP (Rattus norvegicus [1]) does the source give for CC1=NC(C)=C(C(=O)OCCSc2ccccc2)C(C)/C1=C(\O)OCC1CCCO1 (configuration not stated) here?
**A.** 21 mmHg

**Q.** And the MABP (Rattus norvegicus [2])?
**A.** 63 mmHg

Source: ChEMBL document CHEMBL1125130, “4-Alkyl-1,4-dihydropyridines derivatives as specific PAF-acether antagonists” (J Med Chem, 1990)
